Phagocyt inh: macrophage phagocytosis inhibition. inhibition, % at 5 µM. AID 1029. hit rate 0.07% among 110,000. J774A.1 macrophage IgG-bead phagocytosis, imaging;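 active means inhibition above the mean of the plate negative controls plus 5 SD, cut at about 13% in these data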;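 further: phagocytic index as fraction of beads internalized from green versus red external bead signal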
Mac1 fbg enh: increases human CD11b/CD18 adhesion to fibrinogen. P05107+P11215. AID 1499. K562 CD11b/CD18 adhesion to fibrinogen, ATPlite luminescence. hit rate 0.07% among 93,000. activation, % at 10 µM;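 active means 10 µM primary screen giving 50% or more activity, confirmed by 40% or more on retest at that dose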
Target sequence (P05107 whole entry, looked up, other chains not shown): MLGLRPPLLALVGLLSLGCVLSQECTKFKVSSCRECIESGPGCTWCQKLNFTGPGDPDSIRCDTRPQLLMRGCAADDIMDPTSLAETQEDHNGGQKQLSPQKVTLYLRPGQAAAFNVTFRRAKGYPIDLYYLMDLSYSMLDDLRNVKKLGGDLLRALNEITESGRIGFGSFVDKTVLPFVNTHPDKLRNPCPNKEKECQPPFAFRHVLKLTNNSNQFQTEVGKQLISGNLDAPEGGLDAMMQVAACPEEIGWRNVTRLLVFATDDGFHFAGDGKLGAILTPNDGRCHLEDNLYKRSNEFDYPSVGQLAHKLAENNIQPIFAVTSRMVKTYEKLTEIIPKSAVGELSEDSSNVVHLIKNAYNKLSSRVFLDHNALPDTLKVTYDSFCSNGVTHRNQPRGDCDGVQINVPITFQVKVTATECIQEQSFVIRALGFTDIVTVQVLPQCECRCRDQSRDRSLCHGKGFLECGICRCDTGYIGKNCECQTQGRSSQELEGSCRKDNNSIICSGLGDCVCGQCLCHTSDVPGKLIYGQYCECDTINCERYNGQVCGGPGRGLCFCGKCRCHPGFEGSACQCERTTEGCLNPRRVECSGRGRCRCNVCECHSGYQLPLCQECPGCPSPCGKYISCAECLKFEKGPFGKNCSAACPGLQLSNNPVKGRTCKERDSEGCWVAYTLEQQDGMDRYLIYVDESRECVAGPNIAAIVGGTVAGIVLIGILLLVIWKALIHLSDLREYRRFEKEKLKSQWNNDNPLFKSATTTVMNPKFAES
Rev-RRE block: HIV Rev-RRE protein-RNA interaction inhibition | P05866 | hit rate 0.79% among 97,000 | Rev peptide-RRE RNA binding, FRET | inhibition, % at 8 µM | AID 704;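 active means inhibition above the screen-wide mean plus 3 SD, cut at about 35% in these data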
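Assay system: Labelled RRE RNA duplex and labelled Rev peptide | Times: 5 min preincubation and 15 min binding, 25 °C | Detection: FRET, ex 480 nm, em 540 and 671 nm | Evaluation: % inhibition of FRET ratio versus controls | Benchmarks: DMSO wells as 0% and neomycin B wells as 100% inhibition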
CD11b adhes inh: CD11b/CD18-fibrinogen binding inhibition. K562 CD11b/CD18 adhesion to fibrinogen, ATPlite luminescence; Mn2+ added to activate the integrin. inhibition, % at 10 µM. hit rate 0.54% among 93,000;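 active means primary inhibition of 50% or more at 10 µM, then 40% or more on retest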
EphB4 antag: EphB4-ephrin-B2 interaction antagonism. EphB4 LBD / TNYL-RAW-Alexa532 peptide, fluorescence polarization. hit rate 0.15% among 97,000. inhibition, % at 7 µM. P54760;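 active means inhibition above the screen-wide mean inhibition plus 3 SD, cut at about 15% in these data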
Smad3 FoxH1 inh: inhibitors of human Smad3 transcription factor binding. hit rate 0.29% among 88,000. TR-FRET Smad3/Dy647-FoxH1 peptide binding, europium anti-His. P84022. AID 630. inhibition, % at 25 µM;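 active means compounds that reduce the energy-transfer binding signal between the protein and its labelled peptide by more than half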
Numbers stand for hits; . = inactive; / = not tested or not shown; ! = a repeat was not active; [ ] = dose if it differs, or a comment. Hits are enriched below; roughly 1.3% of the tested compounds scored in any of these assays.

SMILES	Phagocyt inh	Mac1 fbg enh	Rev-RRE block	CD11b adhes inh	EphB4 antag	Smad3 FoxH1 inh
CCNc1nc(CN2CCCCC2)nc2scc(-c3ccccc3)c12	.	.	/	78	/	/
COc1ccc(CN2C(=O)C(O)(CC(=O)c3ccc4c(c3)OCO4)c3ccccc32)cc1OC (centres undefined)	.	.	.	.	.	75
CCCCn1c(/N=C/c2ccc(N(C)C)cc2)nc2ccccc21	/	/	37	/	.	.
O=C(O)C[n+]1ccccc1	/	/	/	/	/	.
COc1ccccc1Oc1ccc(S(=O)(=O)NCc2ccccn2)cc1	.	.	.	68	.	.
C/C(=C\C(=O)c1ccc(Br)cc1)NCc1ccc(C)cc1	.	.	.	81	.	.
O=C(O)C(F)(F)C(F)(F)C(F)(F)C(F)(F)C(=O)O	/	/	/	/	/	.
CCN(CC)CCOC(=O)c1ccc(NC(=O)C(C)NC(=O)C23CC4CC(CC(C4)C2)C3)cc1 (centres undefined)	.	/	/	/	/	/
CCCCN1C(=O)/C(=C/C=C2\N(C)c3ccccc3C2(C)C)SC1=S	.	.	140[fluorescence artefact?]	.	.	/
CCOc1ccc2nc(SCC(=O)NC3CCCc4ccccc43)sc2c1 (centres undefined)	70[artifact]	/	/	/	/	/
CN(C)CCNc1ccccn1	/	/	/	/	/	.
O=C(c1ccc(Cl)cc1)C1C2C(=O)N(c3ccccc3)C(=O)C2C2CCCN21 (centres undefined)	.	.	58	.	.	.
O=C(NNC1=C(C(=O)C(F)(F)F)CCC1)c1cccc(Cl)c1	.	.	.	99	.	.
O=c1[nH]cc(CS(=O)(=O)Cc2c[nH]c(=O)[nH]c2=O)c(=O)[nH]1	/	/	/	/	/	.
CN1CCc2c(sc(/N=C/c3ccco3)c2C(N)=O)C1	.	.	.	.	.	.
Cc1cc(=O)oc2cc(O)c(CN(C)CC(=O)O)cc12	/	/	/	/	/	.
CCCn1cnc2c(SCC(=O)O)nc(N)nc21	/	/	/	/	/	.
COc1ccccc1NS(=O)(=O)c1ccc(NC(=O)CCNC(=O)c2ccco2)cc1	.	68	.	.	.	.
Nc1c(C(=O)c2ccc(Cl)cc2)sc2nc3c(cc12)CCC3	.	.	/	.	/	/
CN1C(=O)S/C(=C/c2cccnc2)C1=O	.	.	.	.	19	/
CCn1c(=O)c(C(=O)Nn2c(C)nc3ccccc3c2=O)c(O)c2ccccc21	.	.	/	.	/	.
O=C(O)CCC(=O)N1CCN(c2nc(-c3ccccc3Cl)c3cc(Br)ccc3n2)CC1	/	/	.	/	16	.
C=CCn1c(/N=C/c2ccc(N(C)C)cc2)nc2ccccc21	.	.	50	.	.	.
O=S1(=O)OC(c2ccc(O)cc2)(c2ccc(O)cc2)c2ccccc21	/	/	/	/	/	97
Cc1ccc(C)c(/C(=N/N=C(N)N)C2CC2)c1	/	/	/	/	/	.
SMILES	Phagocyt inh	Mac1 fbg enh	Rev-RRE block	CD11b adhes inh	EphB4 antag	Smad3 FoxH1 inh
Cc1cccc(C)c1NC(=O)Cn1cnc2c(=O)n(C)c(=O)n(C)c21	.	.	.	.	.	.
CCc1nccn1C(=O)c1cnn2c(C(F)F)cc(-c3ccccc3)nc12	.	.	.	.	.	/
Cc1ccc(-c2nc3sc4c(c3c(=O)n2N)CC(C)(C)OC4)cc1	.	.	.	.	.	.
Cn1c(=O)c2[nH]c(CS(=O)(=O)Cc3nc4c([nH]3)c(=O)n(C)c(=O)n4C)nc2n(C)c1=O	/	/	/	/	/	.
O=C(O)c1cccc(SSc2cccc(C(=O)O)c2)c1	/	/	/	/	/	.
Cn1c(=O)c(NCCO)c2c3c(cccc31)C(=O)c1ccccc1-2	.	.	142[fluorescence artefact?]	.	31[fluorescence artefact?]	.
N=C1CCC[C@H]1C(=S)SCCC(N)=O	/	/	/	/	/	.
Cc1ccc(S(=O)(=O)N(C)c2ccc(C(=O)N3CCN(Cc4ccc5c(c4)OCO5)CC3)cc2)cc1	.	.	.	61	.	.
Cc1ccc2nc3c(cc(C(N)=S)c(=N)n3CCCOC(C)C)c(=O)n2c1	.	.	59	.	.	.
CCSC1=N/C(=C\c2ccc(-c3ccccc3[N+](=O)[O-])o2)C(=O)S1	/	/	54	/	.	/
COc1ccc(-n2c(-c3ccc(Br)cc3)c[n+]3c2CCc2ccccc2-3)cc1	.	/	/	/	/	/
Cc1ccc(-c2nnc(SCC(=O)Nc3ccc4c(c3)oc3ccccc34)n2C)c(Cl)c1	.	.	.	60	.	.
O=C(/C=C/c1ccccc1)c1cc(Br)ccc(=O)c1O	.	.	46	88	.	/
N#CC1=C(N)NC(SCC(=O)c2ccc(Cl)cc2)=C(C#N)C12CCCC2	/	.	.	64	.	.
CC1(C)S[C@H]2[C@H](NC(=O)C3(N)CCCCC3)C(=O)N2[C@@H]1C(=O)O	/	/	/	/	/	.
Cc1nn(Cc2c(Cl)cccc2Cl)c(C)c1NC(=O)c1cnn2c(C(F)F)cc(-c3ccccc3)nc12	.	116	.	.	.	/
Cc1ccccc1OCc1nnc(SCC(=O)Nc2ccc3c(c2)oc2ccccc23)n1C	.	.	.	.	.	.
CC(C)c1ccc2c(c1)CC[C@@H]1[C@](C)(CN)CCC[C@@]21C	/	/	/	/	/	.
N#C/C(=C/c1ccc(N2CCOCC2)o1)c1ccc(Br)cc1	.	.	123[fluorescence artefact?]	.	.	/
Cc1cc(O)ccc1C1(c2ccc(O)cc2C)OC(=O)c2ccccc21	/	/	.	/	.	.
CCOC(=O)Cc1csc(NC(=O)c2sc3nc4ccc(CC)cc4cc3c2N)n1	/	/	85[fluorescence artefact?]	/	.	/
CC(C)CSC[C@@H]1O[C@H](n2cnc3c(N)nccc32)[C@H](O)[C@H]1O	/	/	/	/	/	.
CCOC(=O)c1c(Nc2ccc(Cl)cc2)sc(/C=C2\C=Nc3ccccc32)c1O	.	.	40	.	.	.
[O-][N+]1(CC[N+]2([O-])CCCCC2)CCCCC1	/	/	/	/	/	.
Cc1cccc(-c2noc(CCCOc3ccc(Cl)cc3Cl)n2)c1	.	.	.	99	.	.
SMILES	Phagocyt inh	Mac1 fbg enh	Rev-RRE block	CD11b adhes inh	EphB4 antag	Smad3 FoxH1 inh
CCNc1c2c3c(cccc3n(C)c1=O)C(=O)c1ccccc1-2	.	.	142[fluorescence artefact?]	.	26	.
COCC(=O)Nc1nc2n(n1)C(c1ccc(Cl)cc1)CC(c1ccc(OC)cc1)N2 (centres undefined)	.	.	36	.	.	.
COc1ccc2[nH]c(=O)c(CN(Cc3nnnn3Cc3ccco3)C3CCCCC3)cc2c1	.	.	.	.	.	.
CCCCCCc1cc2cc(C(N)=O)c(=N)oc2cc1O	.	.	87[fluorescence artefact?]	.	.	.
O=C1/C(=C/c2cccnc2)SC(=S)N1c1ccccc1	.	.	/	.	/	/
Cc1ccc(-c2nc3n(n2)Cc2ccccc2-3)cc1	/	/	.	/	.	.
CCOc1ccc(C(=O)Nc2cccc(-c3nc4cccnc4o3)c2)cc1Cl	.	55	.	.	.	/
COc1ccc(OCc2cccc(C(=O)O)c2)cc1	.	.	/	.	/	/
N#CC1=C(N)NC(SCC(=O)c2ccc(Br)cc2)=C(C#N)C12CCCCC2	.	/	/	/	/	/
Cc1ccc(-n2nc3c(c2NC(=O)c2c(-c4ccccc4Cl)noc2C)CSC3)cc1	.	72	.	.	.	.
COc1cccc(C(=O)N/N=C2\SCC(=O)N2Cc2ccc3c(c2)OCO3)c1	.	.	.	.	.	/
COc1cc(NCC[C@@H]2CCCCN2)c2ncccc2c1	/	/	/	/	/	.
C/C(=C\C(=O)c1ccc(Br)cc1)NCc1ccccc1	.	.	.	.	.	.
CCOc1ccc2nc(SCC(=O)N3CCCc4ccccc43)sc2c1	/	/	.	/	.	/
